Bioassay records deposited in PubChem BioAssay by several laboratories.
Dynein cargo inh: blocks dynein driven cargo transport along microtubules | z-score, hits read low | hit rate 0.47% among 220,000 | 3617.4 mouse cells, GR-EGFP nuclear translocation imaging; test concentration mostly 20 µM; stimulated with dexamethasone, 1 µM; active compounds read low;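 active = plate z-score of nuclear minus cytoplasmic receptor signal below a set negative limit, without overly bright fluorescence or cell loss, cut at about -3.5 in these data, passing the limit was not always enough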;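 note: z-score of nuclear minus cytoplasmic ring GR-EGFP intensity difference per well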
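Buffer or medium: tet-free medium with charcoal-stripped serum / Also added: dexamethasone agonist, 1.0 µM final, for 30 min / Timing: induction 48 h, compound 1 h, agonist 30 min / Measured by: high-content fluorescence imaging after fixation / Read-out: nuclear-to-cytoplasmic GR-EGFP distribution per well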
Ins promoter up: MIN6 insulin promoter up-regulation; MIN6 insulin promoter-GFP reporter, high-content imaging; active compounds read high; z-score at 5 µM; hit rate 0.3% among 190,000;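 active = z-score above 3 at 5 µM with at least 500 cells counted in the well; inconclusive = wells under 500 cells, flagged as cytotoxic or low count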
INS promoter inh: TRM-6 insulin promoter activity inhibition | TRM-6 cells, insulin promoter-eGFP reporter, imaging; reporter expression induced with tamoxifen | inhibition, % at 2 µM | hit rate 0.9% among 130,000 | AID 1273;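 active = inhibition above the mean plus 3 SD, with well images judged a real hit on visual review, cut at about 60% in these data, passing the limit was not always enough; inconclusive = inhibition over the cutoff but images rejected on review; inactive = inhibition not above the cutoff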
Autophagy HCS: alters autophagy in cells; hit rate 0.98% among 190,000; AID 463193; calls only at 10 µM (by protocol); MEF GFP-LC3 puncta imaging; test concentration mostly 10 µM;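 active = percentage of spot-positive cells more than 3 SD above its plate mean, without a fluorescence outlier flag or 80% toxicity; inconclusive = no clear call, values can overlap the other calls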;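 note: spot-positive cell cutoff set from DMSO-treated cells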
* = called active by the depositor; i = inactive; ? = inconclusive; . = not tested or not shown; + = active, no number; ! = not confirmed by another sample. The list is not random: actives were taken first. Their share in the collection is about 2%.

SMILES	Dynein cargo inh	Ins promoter up	INS promoter inh	Autophagy HCS
Cn1c(SCc2ccc(F)cc2)nnc1-c1cccs1	0.33	-0.98	71*	i
C=CCN1C(=O)/C(=C\C=C2\N(C)c3ccccc3C2(C)C)SC1=S	-0.24	.	i	+
COc1ccc(OC)c(Cc2nnc(CCC(=O)NCc3ccsc3)o2)c1	-0.2	0.12	.	i
CCOC(=O)c1ccc(N=c2sc(C(=O)OC)cc(=O)n2CCCN2CCOCC2)cc1	-3.6*!	-0.16	.	.
CCOC(=O)CN1C(=O)N[C@@H](c2ccccc2)C(C(C)=O)=C1C	-0.064	.	60*	i
Cn1ncc(Cl)c1C(=O)NCc1ccco1	-0.77	0.85	.	i
O=C1/C(=C/C=C/c2ccccc2)Oc2c1ccc(O)c2CN1CCN(CCO)CC1	-1.3	-0.38	.	.
COc1ccc(C(=O)N(C)c2c(C)n(C)n(-c3ccccc3)c2=O)cc1OC	0.65	0.2	0	+
CCC(c1nc2ccccc2c(=O)n1CCN1CCOCC1)N1C(=O)c2ccccc2C1=O (stereo not drawn)	0.4	0.61	66*	i
O=C(Nc1nc2ccccc2n1CCN1CCOCC1)c1cn(-c2ccccc2)nc1-c1ccccc1	0.75	-0.23	.	+
COc1ccc(C(=O)NCc2cc(C)nc3ccccc23)cc1OC	-1.1	-0.09	100*	i
Cc1ccc(C)c2[nH]c(=O)c(CN(CC3CCCO3)S(=O)(=O)c3ccc4c(c3)OCCO4)cc12 (stereo not drawn)	1.5	1.8	.	+
Cn1cnc([N+](=O)[O-])c1Sc1ncccc1N	-1.2	-0.15	-10	i
Nc1c(C(=O)Nc2ccccc2F)sc2nc(Cc3ccccc3)cc(C(F)(F)F)c12	i	.	16	+
CC(C)(C)C(O)CN1CCCC1 (stereo not drawn)	-0.89	-2.6	13	i
C=CC(=O)NC(NC(=O)C=C)c1ccccc1F	-0.52	-0.62	.	.
O=[N+]([O-])c1ccc(C2Oc3ccccc3C3CC(c4ccccc4)=NN32)s1 (stereo not drawn)	-1	0.69	-79	+
CC(C)(C)NC(=O)C(Cc1ccccc1)NS(=O)(=O)c1cccc2nsnc12 (stereo not drawn)	0.68	-1.1	-116	+
CCOC(=O)N/N=C\c1ccc(OC(=O)c2ccc3c(c2)OCO3)cc1	0.51	-0.55	22	+
Cc1occc1C(=O)Nc1nn[nH]n1	-0.12	0.65	92*	i
CCC1(C)Cc2sc3c(=O)[nH]c(=S)[nH]c3c2CO1 (stereo not drawn)	0.55	1.3	19	i
CCN1/C(=C/c2ccc3cc(C)ccc3[n+]2CC)Sc2cc(C)c(C)cc21	-0.41	?	.	+
Cn1c(=O)c2c(nc(NCC3CCCO3)n2Cc2ccccc2)n(C)c1=O (stereo not drawn)	0.035	-0.68	81*	i
Cc1nc(SCCO)c([N+](=O)[O-])[nH]1	0.17	-0.23	.	.
CC[n+]1c(C=C2C=C(C)OC(C)=C2)sc2ccccc21	-2.3	?	i	+
SMILES	Dynein cargo inh	Ins promoter up	INS promoter inh	Autophagy HCS
COc1ccc2c(c1)C=C(CN1CCN(C3CCCC3)C(CCO)C1)CO2 (stereo not drawn)	1.1	-0.5	.	i
Cn1cc([N+](=O)[O-])c(C(=O)N/N=C/c2ccc3c(c2)OCO3)n1	0.16	-0.57	78*	i
O=C(NC1C=CS(=O)(=O)C1)c1sc2ccccc2c1Cl (stereo not drawn)	-0.93	3.9*	-162	i
COc1cc(-c2ccc(NC(=O)NC3CC3)c(OC)c2)ccc1NC(=O)NC1CC1	0.45	-0.17	.	.
COc1ccnc(N=CNOCc2cccc(C(F)(F)F)c2)c1C#N	0.91	-0.86	.	i
COc1ccc(C(=O)OCC(=O)c2ccc(C3CCCCC3)cc2)cc1	-0.35	0.01	48	i
Clc1cccc(Cl)c1/C=N/Nc1c(Cl)cncc1Cl	0.017	-0.35	.	.
Cc1nc(Nc2cccc(C(F)(F)F)c2)nc2c1C(=O)CC(C)C2 (stereo not drawn)	1	-0.06	28	+
O=C(NN1C(=O)c2ccccc2C1=O)c1ccc2c(c1)C(=O)N(CC1CCCO1)C2=O (stereo not drawn)	-0.94	-0.15	.	.
CCOC(=O)N1CCN(C(=O)CN(c2ccc3c(c2)OCO3)S(C)(=O)=O)CC1	-1.7	0.32	79*	i
COC(=O)Nc1ccc(S(=O)(=O)N2CCCC(C(=O)N3CCCCCC3)C2)cc1 (stereo not drawn)	0.93	-0.62	.	+
N#Cc1ccccc1S(=O)(=O)N1CCN(CC(O)c2ccccc2)CC1 (stereo not drawn)	1.3	-0.17	10	i
O=C1N/C(=N\c2ccccn2)SC1Cc1ccccc1Cl (stereo not drawn)	1	-0.11	.	.
N=c1oc2ccc3ccccc3c2cc1C(N)=S	-0.56	1.6	.	i
Cc1ccc(Nc2nc(C)c3c(n2)CC(C)CC3=O)c(C)c1 (stereo not drawn)	1.5	-0.59	.	.
N#CC(C(=O)NC1CC1)c1nc2ccccc2nc1N1CCCC1 (stereo not drawn)	0.6	1.8	25	i
